Legend:
Leishmania donovani = test: Leishmanicidal activity against promastigote stage of Leishmania donovani MHOM/SD/00/1S-2D after 2 hrs by MTT assay; type: functional, organism-based
Leishmania infantum = test: Leishmanicidal activity against amastigote stage of Leishmania infantum MCAN/ES/89/IPZ229/1/89 after 2 hrs by MTT assay; type: functional, organism-based; details: MCAN/ES/89/IPZ229/1/89, 2 h
[1] = Induction of singlet oxygen generation measured over 20 mins by luminescence assay; type: physicochemical
[2] = Photobleaching of the compound irradiated with laser energy at 405 nm for 5 mins; type: physicochemical; parameters: dose or concentration left out as unconfirmed
Enterococcus faecalis [3] = test: Toxicity in Enterococcus faecalis ATCC 29212 assessed as reduction of log10 CFU at 1 to 250 uM incubated for 10 secs under dark condition measured after 24 hrs by agar plating method; type: organism-based; details: in vivo
In short: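 Dark controls. Overnight BHI cultures (EF, SM, AN aerobic; AA anaerobic; 37 °C) were washed into PBS at 10^7–10^8 cells/mL. They were mixed 1:1 with photosensitizer at final 0–250 µM and incubated 10 s, 7.5 min or 15 min, then kept in the dark for 20, 40 or 120 s. Tenfold dilutions were plated: EF on Mueller-Hinton agar, aerobic 24 h; SM on BHI agar, aerobic 48 h; AN on blood agar, aerobic 48 h; AA on BHI agar, anaerobic 48 h; all at 37 °C. CFU were compared with untreated controls; medians of three independent experiments in triplicate.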

[4] = Octanol-water partition coefficient, log P of the compound at 1 x 10^-4 mol at room temperature after 10 mins by UV/vis spectroscopic analysis; type: physicochemical
Enterococcus faecalis [5] = test: Photodynamic inactivation of Enterococcus faecalis ATCC 29212 assessed as reduction of log10 CFU at 1 uM incubated prior to irradiation with 25 j/cm'2 for 20 secs measured after 24 hrs by agar plating method (reference value: <1 no unit); type: functional
In short: (§1)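 E. faecalis ATCC 29212, aerobic overnight BHI culture at 37 °C, was harvested at stationary phase and suspended in PBS at 10^7–10^8 bacteria/mL. It was mixed 1:1 with PS to 0–250 µM final, held 10 s, then illuminated (1260 ± 50 mW/cm2) or kept dark. Dilutions were plated on Mueller-Hinton agar, aerobic 37 °C 24 h, CFU counted. Medians of three independent triplicate experiments, referred to untreated controls.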

Enterococcus faecalis [6] = test: Photodynamic inactivation of Enterococcus faecalis ATCC 29212 assessed as reduction of log10 CFU at 1 uM incubated prior to irradiation with 150 j/cm'2 for 120 secs measured after 24 hrs by agar plating method (reference value: <1 no unit); type: functional; in short: as §1
Enterococcus faecalis [7] = test: Photodynamic inactivation of Enterococcus faecalis ATCC 29212 assessed as reduction of log10 CFU at 1 uM incubated prior to irradiation with 50 j/cm'2 for 40 secs measured after 24 hrs by agar plating method (reference value: <1 no unit); type: functional; in short: as §1
Enterococcus faecalis [8] = test: Photodynamic inactivation of Enterococcus faecalis ATCC 29212 assessed as reduction of log10 CFU at 5 uM incubated prior to irradiation with 25 j/cm'2 for 20 secs measured after 24 hrs by agar plating method (reference value: <1 no unit); type: functional; in short: as §1
Enterococcus faecalis [9] = test: Photodynamic inactivation of Enterococcus faecalis ATCC 29212 assessed as reduction of log10 CFU at 5 uM incubated prior to irradiation with 50 j/cm'2 for 40 secs measured after 24 hrs by agar plating method (reference value: <1 no unit); type: functional; in short: as §1
Enterococcus faecalis [10] = test: Photodynamic inactivation of Enterococcus faecalis ATCC 29212 assessed as reduction of log10 CFU at 5 uM incubated prior to irradiation with 150 j/cm'2 for 120 secs measured after 24 hrs by agar plating method (reference value: <1 no unit); type: functional; in short: as §1
Enterococcus faecalis [11] = test: Photodynamic inactivation of Enterococcus faecalis ATCC 29212 assessed as reduction of log10 CFU at 10 uM incubated prior to irradiation with 25 j/cm'2 for 20 secs measured after 24 hrs by agar plating method (reference value: <1 no unit); type: functional; in short: as §1
Enterococcus faecalis [12] = test: Photodynamic inactivation of Enterococcus faecalis ATCC 29212 assessed as reduction of log10 CFU at 10 uM incubated prior to irradiation with 50 j/cm'2 for 40 secs measured after 24 hrs by agar plating method (reference value: <1 no unit); type: functional; in short: as §1
Enterococcus faecalis [13] = test: Photodynamic inactivation of Enterococcus faecalis ATCC 29212 assessed as reduction of log10 CFU at 10 uM incubated prior to irradiation with 150 j/cm'2 for 120 secs measured after 24 hrs by agar plating method (reference value: <1 no unit); type: functional; in short: as §1
Enterococcus faecalis [14] = test: Photodynamic inactivation of Enterococcus faecalis ATCC 29212 assessed as reduction of log10 CFU at 100 uM incubated prior to irradiation with 25 j/cm'2 for 20 secs measured after 24 hrs by agar plating method (reference value: <1 no unit); type: functional; in short: as §1
Enterococcus faecalis [15] = test: Photodynamic inactivation of Enterococcus faecalis ATCC 29212 assessed as reduction of log10 CFU at 100 uM incubated prior to irradiation with 50 j/cm'2 for 40 secs measured after 24 hrs by agar plating method (reference value: <1 no unit); type: functional; in short: as §1
Enterococcus faecalis [16] = test: Photodynamic inactivation of Enterococcus faecalis ATCC 29212 assessed as reduction of log10 CFU at 100 uM incubated prior to irradiation with 150 j/cm'2 for 120 secs measured after 24 hrs by agar plating method (reference value: <1 no unit); type: functional; in short: as §1

SMILES | Activity [1] | Stability [2] | logP at 10 min [4] | EC50 (Leishmania donovani) | EC50 (Leishmania infantum) | Activity (Enterococcus faecalis [3]) | log10cfu (Enterococcus faecalis [5]) | log10cfu (Enterococcus faecalis [6]) | log10cfu (Enterococcus faecalis [7]) | log10cfu (Enterococcus faecalis [8]) | log10cfu (Enterococcus faecalis [9]) | log10cfu (Enterococcus faecalis [10]) | log10cfu (Enterococcus faecalis [11]) | log10cfu (Enterococcus faecalis [12]) | log10cfu (Enterococcus faecalis [13]) | log10cfu (Enterococcus faecalis [14]) | log10cfu (Enterococcus faecalis [15]) | log10cfu (Enterococcus faecalis [16])
O=C1C(O)=Cc2cccc3ccc(-c4ccccc4)c1c23 | Active | Unstable | – | < 60 µg/mL | < 60 µg/mL | – | – | – | – | – | – | – | – | – | – | – | – | –
CC(c1ccccc1)[N+](C)(C)CC1=Cc2cccc3cccc(c23)C1=O.[Cl-] (stereo unspecified) | Active | Unstable | -0.1 | – | – | Non-toxic | <1 | <3 | <1 | <3 | <3 | >6 | <3 | <3 | >6 | >6 | >6 | >6
COC1=Cc2cccc3ccc(-c4ccccc4)c(c23)C1=O | Active | Unstable | – | < 60 µg/mL | < 60 µg/mL | – | – | – | – | – | – | – | – | – | – | – | – | –

The next lines start with results.

Activity [1] | Stability [2] | logP at 10 min [4] | SMILES | EC50 (Leishmania donovani) | EC50 (Leishmania infantum) | Activity (Enterococcus faecalis [3]) | log10cfu (Enterococcus faecalis [5]) | log10cfu (Enterococcus faecalis [6]) | log10cfu (Enterococcus faecalis [7]) | log10cfu (Enterococcus faecalis [8]) | log10cfu (Enterococcus faecalis [9]) | log10cfu (Enterococcus faecalis [10]) | log10cfu (Enterococcus faecalis [11]) | log10cfu (Enterococcus faecalis [12]) | log10cfu (Enterococcus faecalis [13]) | log10cfu (Enterococcus faecalis [14]) | log10cfu (Enterococcus faecalis [15]) | log10cfu (Enterococcus faecalis [16])
Active | Unstable | -0.8 | CCCC[N+](C)(C)CC1=Cc2cccc3cccc(c23)C1=O.[Cl-] | – | – | Non-toxic | <1 | <3 | <1 | <1 | <3 | 3 | <3 | <3 | >6 | >6 | >6 | >6
– | – | 1.3 | O=C1C(CCl)=Cc2cccc3cccc1c23 | – | – | – | – | – | – | – | – | – | – | – | – | – | – | –
